Measurements from ChEMBL document CHEMBL1773048, “Synthesis of glycopeptide dendrimers, dimerization and affinity for Concanavalin A” (Bioorg Med Chem, 2011).
Where a SMILES comes first, the peptide text is derived from it. Bridges are numbered along the chain shown (N, C = ends). Roman numbers before positions name the chains, in order. [ ]: non-standard residue; d: D form. The star is where a group is joined. αMan = OC[C@H]1O[C@H](*)[C@@H](O)[C@@H](O)[C@@H]1O; Mpa = O=C(O)CCS

Assays:
[1] = Ratio of methyl alpha-D-mannoside IC50 to compound IC50 for binding affinity to Concanavalin A per carbohydrate moiety
Procedure, shortened: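 Valency-normalised relative potency is IC50 of methyl α-D-mannoside divided by (inhibitor IC50 × n), where n is the number of mannose units. The reference IC50 is measured on the same plate by enhanced-sensitivity ELLA.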

[2] = Displacement of yeast mannan from Concanavalin A by Enzyme-linked lectin assay
Procedure, shortened: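 Enhanced-sensitivity ELLA. Yeast mannan (10 µg/mL in PBS with CaCl2 and MnCl2) is coated overnight on plates and blocked 1 h at 37 °C with PBS containing 10 mg/mL BSA. Two-fold serial dilutions of inhibitor are preincubated 1 h at 37 °C with biotinylated Con A (5 µg/mL), transferred to the plates and incubated 1 h at 37 °C. Preformed Neutravidin–biotin-HRP is added for 1 h, then ABTS/H2O2 at pH 4.0. A415 is read after 5 min. IC50 is taken at 50% inhibition, at least triplicate.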

[3] = Ratio of methyl alpha-D-mannoside IC50 to compound IC50 for binding affinity to Concanavalin A
Procedure, shortened: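 Relative potency is IC50 of methyl α-D-mannoside divided by inhibitor IC50. The reference is measured under the same conditions on the same plate by enhanced-sensitivity ELLA, and reference IC50 values are corrected to a common experimental value.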

Structure (SMILES) | Ratio IC50 [1] | IC50 [2] [µM] | Ratio IC50 [3]
NC(=O)[C@H](CCCCNC(=O)[C@H](CCCCNC(=O)[C@H](Cc1ccc(O)cc1)NC(=O)CCS[C@H]1O[C@H](CO)[C@@H](O)[C@H](O)[C@@H]1O)NC(=O)[C@H](Cc1ccc(O)cc1)NC(=O)CCS[C@@H]1O[C@@H](CO)[C@H](O)[C@@H](O)[C@H]1O)NC(=O)[C@H](CCCCNC(=O)[C@H](Cc1ccc(O)cc1)NC(=O)CCS[C@H]1O[C@H](CO)[C@@H](O)[C@H](O)[C@@H]1O)NC(=O)[C@H](Cc1ccc(O)cc1)NC(=O)CCS[C@@H]1O[C@@H](CO)[C@H](O)[C@@H](O)[C@H]1O | 6.4 | 52 | 25.4
NC(=O)[C@H](CO)NC(=O)[C@H](CCCCNC(=O)[C@H](CCCCNC(=O)[C@H](Cc1ccc(O)cc1)NC(=O)CCS[C@H]1O[C@H](CO)[C@@H](O)[C@H](O)[C@@H]1O)NC(=O)[C@H](Cc1ccc(O)cc1)NC(=O)CCS[C@@H]1O[C@@H](CO)[C@H](O)[C@@H](O)[C@H]1O)NC(=O)[C@H](CCCCNC(=O)[C@H](Cc1ccc(O)cc1)NC(=O)CCS[C@H]1O[C@H](CO)[C@@H](O)[C@H](O)[C@@H]1O)NC(=O)[C@H](Cc1ccc(O)cc1)NC(=O)CCS[C@@H]1O[C@@H](CO)[C@H](O)[C@@H](O)[C@H]1O | 6 | 55 | 24
N=C(N)NCCC[C@H](NC(=O)[C@H](CCCCNC(=O)[C@H](CCCCNC(=O)[C@H](Cc1ccc(O)cc1)NC(=O)CCS[C@H]1O[C@H](CO)[C@@H](O)[C@H](O)[C@@H]1O)NC(=O)[C@H](Cc1ccc(O)cc1)NC(=O)CCS[C@@H]1O[C@@H](CO)[C@H](O)[C@@H](O)[C@H]1O)NC(=O)[C@H](CCCCNC(=O)[C@H](Cc1ccc(O)cc1)NC(=O)CCS[C@H]1O[C@H](CO)[C@@H](O)[C@H](O)[C@@H]1O)NC(=O)[C@H](Cc1ccc(O)cc1)NC(=O)CCS[C@@H]1O[C@@H](CO)[C@H](O)[C@@H](O)[C@H]1O)C(N)=O | 5.3 | 62 | 21.3
NC(=O)[C@H](CCCCNC(=O)[C@H](CCC(=O)O)NC(=O)[C@H](CCCCNC(=O)[C@H](Cc1ccc(O)cc1)NC(=O)CCS[C@@H]1O[C@@H](CO)[C@H](O)[C@@H](O)[C@H]1O)NC(=O)[C@H](Cc1ccc(O)cc1)NC(=O)CCS[C@H]1O[C@H](CO)[C@@H](O)[C@H](O)[C@@H]1O)NC(=O)[C@H](CCC(=O)O)NC(=O)[C@H](CCCCNC(=O)[C@H](Cc1ccc(O)cc1)NC(=O)CCS[C@H]1O[C@H](CO)[C@@H](O)[C@H](O)[C@@H]1O)NC(=O)[C@H](Cc1ccc(O)cc1)NC(=O)CCS[C@H]1O[C@H](CO)[C@@H](O)[C@H](O)[C@@H]1O | 5.5 | 60 | 22
NC(=O)[C@H](CCCCNC(=O)[C@H](CO)NC(=O)[C@H](CCCCNC(=O)[C@H](Cc1ccc(O)cc1)NC(=O)CCS[C@@H]1O[C@@H](CO)[C@H](O)[C@@H](O)[C@H]1O)NC(=O)[C@H](Cc1ccc(O)cc1)NC(=O)CCS[C@H]1O[C@H](CO)[C@@H](O)[C@H](O)[C@@H]1O)NC(=O)[C@H](CO)NC(=O)[C@H](CCCCNC(=O)[C@H](Cc1ccc(O)cc1)NC(=O)CCS[C@H]1O[C@H](CO)[C@@H](O)[C@H](O)[C@@H]1O)NC(=O)[C@H](Cc1ccc(O)cc1)NC(=O)CCS[C@H]1O[C@H](CO)[C@@H](O)[C@H](O)[C@@H]1O | 5.2 | 64 | 20.6
NC(=O)[C@H](CCC(=O)O)NC(=O)[C@H](CCCCNC(=O)[C@H](CCCCNC(=O)[C@H](Cc1ccc(O)cc1)NC(=O)CCS[C@H]1O[C@H](CO)[C@@H](O)[C@H](O)[C@@H]1O)NC(=O)[C@H](Cc1ccc(O)cc1)NC(=O)CCS[C@@H]1O[C@@H](CO)[C@H](O)[C@@H](O)[C@H]1O)NC(=O)[C@H](CCCCNC(=O)[C@H](Cc1ccc(O)cc1)NC(=O)CCS[C@H]1O[C@H](CO)[C@@H](O)[C@H](O)[C@@H]1O)NC(=O)[C@H](Cc1ccc(O)cc1)NC(=O)CCS[C@@H]1O[C@@H](CO)[C@H](O)[C@@H](O)[C@H]1O | 3.6 | 93 | 14.2
N=C(N)NCCC[C@H](NC(=O)[C@H](CCCCNC(=O)[C@H](Cc1ccc(O)cc1)NC(=O)CCS[C@@H]1O[C@@H](CO)[C@H](O)[C@@H](O)[C@H]1O)NC(=O)[C@H](Cc1ccc(O)cc1)NC(=O)CCS[C@H]1O[C@H](CO)[C@@H](O)[C@H](O)[C@@H]1O)C(=O)NCCCC[C@H](NC(=O)[C@H](CCCNC(=N)N)NC(=O)[C@H](CCCCNC(=O)[C@H](Cc1ccc(O)cc1)NC(=O)CCS[C@H]1O[C@H](CO)[C@@H](O)[C@H](O)[C@@H]1O)NC(=O)[C@H](Cc1ccc(O)cc1)NC(=O)CCS[C@H]1O[C@H](CO)[C@@H](O)[C@H](O)[C@@H]1O)C(N)=O | 3.6 | 92 | 14.3
O=[N+]([O-])c1ccc(O[C@H]2O[C@H](CO)[C@@H](O)[C@H](O)[C@@H]2O)cc1 | 2.1 | 644 | 2.1

The remaining compounds from weak to strong by IC50 [2], led by results:

Ratio IC50 [1] | IC50 [2] [µM] | Ratio IC50 [3] | Structure (SMILES)
0.13 | 10500 | 0.13 | OC[C@H]1OC(O)[C@@H](O)[C@@H](O)[C@@H]1O (stereo partly drawn) [D-MANNOSE]
1 | 1320 | 1 | CO[C@H]1O[C@H](CO)[C@@H](O)[C@H](O)[C@@H]1O
4.4 | 150 | 8.8 | NC(=O)[C@H](CCCCNC(=O)[C@H](Cc1ccc(O)cc1)NC(=O)CCS[C@H]1O[C@H](CO)[C@@H](O)[C@H](O)[C@@H]1O)NC(=O)[C@H](Cc1ccc(O)cc1)NC(=O)CCS[C@@H]1O[C@@H](CO)[C@H](O)[C@@H](O)[C@H]1O
6.4 | 104 | 12.7 | NC(=O)[C@H](CSSC[C@H](NC(=O)[C@H](Cc1ccc(O)cc1)NC(=O)CCS[C@H]1O[C@H](CO)[C@@H](O)[C@H](O)[C@@H]1O)C(N)=O)NC(=O)[C@H](Cc1ccc(O)cc1)NC(=O)CCS[C@H]1O[C@H](CO)[C@@H](O)[C@H](O)[C@@H]1O (I: [Mpa](αMan)-Tyr-Cys-NH2 / II: [Mpa](αMan)-Tyr-Cys-NH2; disulfide I:3-II:3)
6.4 | 52 | 25.4 | NC(=O)[C@H](CSSC[C@H](NC(=O)[C@H](CCCCNC(=O)[C@H](Cc1ccc(O)cc1)NC(=O)CCS[C@H]1O[C@H](CO)[C@@H](O)[C@H](O)[C@@H]1O)NC(=O)[C@H](Cc1ccc(O)cc1)NC(=O)CCS[C@@H]1O[C@@H](CO)[C@H](O)[C@@H](O)[C@H]1O)C(N)=O)NC(=O)[C@H](CCCCNC(=O)[C@H](Cc1ccc(O)cc1)NC(=O)CCS[C@H]1O[C@H](CO)[C@@H](O)[C@H](O)[C@@H]1O)NC(=O)[C@H](Cc1ccc(O)cc1)NC(=O)CCS[C@@H]1O[C@@H](CO)[C@H](O)[C@@H](O)[C@H]1O
57 | 2.9 | 455 | NC(=O)[C@H](CCCCNC(=O)[C@H](CCCCNC(=O)[C@H](CCCCNC(=O)[C@H](Cc1ccc(O)cc1)NC(=O)CCS[C@H]1O[C@H](CO)[C@@H](O)[C@H](O)[C@@H]1O)NC(=O)[C@H](Cc1ccc(O)cc1)NC(=O)CCS[C@@H]1O[C@@H](CO)[C@H](O)[C@@H](O)[C@H]1O)NC(=O)[C@H](CCCCNC(=O)[C@H](Cc1ccc(O)cc1)NC(=O)CCS[C@@H]1O[C@@H](CO)[C@H](O)[C@@H](O)[C@H]1O)NC(=O)[C@H](Cc1ccc(O)cc1)NC(=O)CCS[C@@H]1O[C@@H](CO)[C@H](O)[C@@H](O)[C@H]1O)NC(=O)[C@H](CCCCNC(=O)[C@H](CCCCNC(=O)[C@H](Cc1ccc(O)cc1)NC(=O)CCS[C@@H]1O[C@@H](CO)[C@H](O)[C@@H](O)[C@H]1O)NC(=O)[C@H](Cc1ccc(O)cc1)NC(=O)CCS[C@H]1O[C@H](CO)[C@@H](O)[C@H](O)[C@@H]1O)NC(=O)[C@H](CCCCNC(=O)[C@H](Cc1ccc(O)cc1)NC(=O)CCS[C@H]1O[C@H](CO)[C@@H](O)[C@H](O)[C@@H]1O)NC(=O)[C@H](Cc1ccc(O)cc1)NC(=O)CCS[C@H]1O[C@H](CO)[C@@H](O)[C@H](O)[C@@H]1O
83 | 2 | 660 | NC(=O)[C@H](CSSC[C@H](NC(=O)[C@H](CCCCNC(=O)[C@H](CCCCNC(=O)[C@H](Cc1ccc(O)cc1)NC(=O)CCS[C@H]1O[C@H](CO)[C@@H](O)[C@H](O)[C@@H]1O)NC(=O)[C@H](Cc1ccc(O)cc1)NC(=O)CCS[C@@H]1O[C@@H](CO)[C@H](O)[C@@H](O)[C@H]1O)NC(=O)[C@H](CCCCNC(=O)[C@H](Cc1ccc(O)cc1)NC(=O)CCS[C@H]1O[C@H](CO)[C@@H](O)[C@H](O)[C@@H]1O)NC(=O)[C@H](Cc1ccc(O)cc1)NC(=O)CCS[C@@H]1O[C@@H](CO)[C@H](O)[C@@H](O)[C@H]1O)C(N)=O)NC(=O)[C@H](CCCCNC(=O)[C@H](CCCCNC(=O)[C@H](Cc1ccc(O)cc1)NC(=O)CCS[C@H]1O[C@H](CO)[C@@H](O)[C@H](O)[C@@H]1O)NC(=O)[C@H](Cc1ccc(O)cc1)NC(=O)CCS[C@@H]1O[C@@H](CO)[C@H](O)[C@@H](O)[C@H]1O)NC(=O)[C@H](CCCCNC(=O)[C@H](Cc1ccc(O)cc1)NC(=O)CCS[C@H]1O[C@H](CO)[C@@H](O)[C@H](O)[C@@H]1O)NC(=O)[C@H](Cc1ccc(O)cc1)NC(=O)CCS[C@@H]1O[C@@H](CO)[C@H](O)[C@@H](O)[C@H]1O
